In ChEMBL document CHEMBL5724801, “EUbOPEN Chemogenomics Library - Multiplex” (2024):
Several values for one entry are separate records, joined by “and”; a condition that tells them apart may be missing. Equal values may be shown once.

Test system: HEK-293T
Assay: Multiplex assay against HEK293T
Format: toxicity, cell-based
Details: human
Procedure, shortened: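 On a CQ1 microscope at 37°C and 5% CO2, live cells were imaged after compound addition. They had been stained at seeding with Hoechst33342, BioTracker Green Microtubule Cytoskeleton Dye, MitoTracker Red and Annexin V Alexa Fluor 680. CellPathfinder machine-learning gating assigned cells to Hoechst high-intensity objects or normal cells, normal cells to healthy, pyknosed or fragmented nuclei, and pyknosed cells to mitotic or apoptotic. Tubulin, mitochondrial-mass and membrane-permeability phenotypes are per cents of healthy-nucleus cells.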

[1] = 12 h, 1 µM, compound concentration 1 uM
[2] = 12 h, 10 µM, compound concentration 10 uM
[3] = 24 h, 1 µM, compound concentration 1 uM
[4] = 24 h, 10 µM, compound concentration 10 uM
[5] = 48 h, 1 µM, compound concentration 1 uM
[6] = 48 h, 10 µM, compound concentration 10 uM

COc1cc(OC2CCN(C(C)=O)CC2)ccc1C(=O)N1CCC(N2C(=O)OCc3ccccc32)CC1
Population Apoptotic (%) [1]: 28% and 48%
Population Fragmented Nuclei (%) [1]: 5%
Population Healthy Nuclei (%) [1]: 83% and 76%
Population Hoechst High Intensity Objects (%) [1]: 7%
Population Membrane Permeable-Phenotype (%) [1]: 0%
Population Mitochondria Different-Phenotype (%) [1]: 37% and 59%
Population Mitotic Cells (%) [1]: 71% and 51%
Population Normal (%) [1]: 92%
Population Pyknosed Nuclei (%) [1]: 11% and 18%
Population Tubulin-Different-Phenotype (%) [1]: 26% and 21%
Total Cell Count [1]: 477 and 381
Population Apoptotic (%) [2]: 40% and 67%
Population Fragmented Nuclei (%) [2]: 9% and 4%
Population Healthy Nuclei (%) [2]: 77% and 80%
Population Hoechst High Intensity Objects (%) [2]: 8% and 6%
Population Membrane Permeable-Phenotype (%) [2]: 0%
Population Mitochondria Different-Phenotype (%) [2]: 57% and 77%
Population Mitotic Cells (%) [2]: 60% and 32%
Population Normal (%) [2]: 91% and 93%
Population Pyknosed Nuclei (%) [2]: 13% and 14%
Population Tubulin-Different-Phenotype (%) [2]: 47% and 40%
Total Cell Count [2]: 436 and 316
Population Apoptotic (%) [3]: 28% and 48%
Population Fragmented Nuclei (%) [3]: 9% and 7%
Population Healthy Nuclei (%) [3]: 78% and 80%
Population Hoechst High Intensity Objects (%) [3]: 4% and 6%
Population Membrane Permeable-Phenotype (%) [3]: 2% and 0%
Population Mitochondria Different-Phenotype (%) [3]: 25% and 40%
Population Mitotic Cells (%) [3]: 71% and 51%
Population Normal (%) [3]: 95% and 93%
Population Pyknosed Nuclei (%) [3]: 11% and 12%
Population Tubulin-Different-Phenotype (%) [3]: 17% and 15%
Total Cell Count [3]: 598 and 491
Population Apoptotic (%) [4]: 31% and 49%
Population Fragmented Nuclei (%) [4]: 8% and 7%
Population Healthy Nuclei (%) [4]: 78%
Population Hoechst High Intensity Objects (%) [4]: 3% and 4%
Population Membrane Permeable-Phenotype (%) [4]: 0%
Population Mitochondria Different-Phenotype (%) [4]: 44% and 58%
Population Mitotic Cells (%) [4]: 68% and 50%
Population Normal (%) [4]: 96% and 95%
Population Pyknosed Nuclei (%) [4]: 13% and 14%
Population Tubulin-Different-Phenotype (%) [4]: 36% and 29%
Total Cell Count [4]: 523 and 393
Population Apoptotic (%) [5]: 20% and 33%
Population Fragmented Nuclei (%) [5]: 13% and 11%
Population Healthy Nuclei (%) [5]: 78% and 80%
Population Hoechst High Intensity Objects (%) [5]: 3% and 2%
Population Membrane Permeable-Phenotype (%) [5]: 1%
Population Mitochondria Different-Phenotype (%) [5]: 19% and 23%
Population Mitotic Cells (%) [5]: 79% and 66%
Population Normal (%) [5]: 96% and 97%
Population Pyknosed Nuclei (%) [5]: 8% and 7%
Population Tubulin-Different-Phenotype (%) [5]: 13% and 12%
Total Cell Count [5]: 902 and 655
Population Apoptotic (%) [6]: 36%
Population Fragmented Nuclei (%) [6]: 13% and 12%
Population Healthy Nuclei (%) [6]: 78% and 80%
Population Hoechst High Intensity Objects (%) [6]: 4% and 3%
Population Membrane Permeable-Phenotype (%) [6]: 0%
Population Mitochondria Different-Phenotype (%) [6]: 30% and 39%
Population Mitotic Cells (%) [6]: 63%
Population Normal (%) [6]: 95% and 96%
Population Pyknosed Nuclei (%) [6]: 8% and 7%
Population Tubulin-Different-Phenotype (%) [6]: 21% and 16%
Total Cell Count [6]: 813 and 625

C[C@H](NC(=O)CNC(=O)c1cccc(Cl)c1)c1ccccc1
Population Apoptotic (%) [1]: 33% and 48%
Population Fragmented Nuclei (%) [1]: 5% and 6%
Population Healthy Nuclei (%) [1]: 79% and 84%
Population Hoechst High Intensity Objects (%) [1]: 8% and 4%
Population Membrane Permeable-Phenotype (%) [1]: 0%
Population Mitochondria Different-Phenotype (%) [1]: 39% and 52%
Population Mitotic Cells (%) [1]: 66% and 51%
Population Normal (%) [1]: 91% and 95%
Population Pyknosed Nuclei (%) [1]: 15% and 9%
Population Tubulin-Different-Phenotype (%) [1]: 29% and 17%
Total Cell Count [1]: 449 and 384
Population Apoptotic (%) [2]: 41% and 58%
Population Fragmented Nuclei (%) [2]: 6% and 7%
Population Healthy Nuclei (%) [2]: 76% and 77%
Population Hoechst High Intensity Objects (%) [2]: 7% and 13%
Population Membrane Permeable-Phenotype (%) [2]: 0%
Population Mitochondria Different-Phenotype (%) [2]: 54% and 61%
Population Mitotic Cells (%) [2]: 58% and 41%
Population Normal (%) [2]: 92% and 86%
Population Pyknosed Nuclei (%) [2]: 17% and 15%
Population Tubulin-Different-Phenotype (%) [2]: 39% and 33%
Total Cell Count [2]: 362 and 272
Population Apoptotic (%) [3]: 23% and 45%
Population Fragmented Nuclei (%) [3]: 9% and 7%
Population Healthy Nuclei (%) [3]: 80% and 84%
Population Hoechst High Intensity Objects (%) [3]: 4% and 2%
Population Membrane Permeable-Phenotype (%) [3]: 1% and 0%
Population Mitochondria Different-Phenotype (%) [3]: 25% and 32%
Population Mitotic Cells (%) [3]: 76% and 54%
Population Normal (%) [3]: 95% and 97%
Population Pyknosed Nuclei (%) [3]: 10% and 7%
Population Tubulin-Different-Phenotype (%) [3]: 15% and 9%
Total Cell Count [3]: 646 and 476
Population Apoptotic (%) [4]: 43% and 58%
Population Fragmented Nuclei (%) [4]: 9% and 10%
Population Healthy Nuclei (%) [4]: 77% and 78%
Population Hoechst High Intensity Objects (%) [4]: 4% and 9%
Population Membrane Permeable-Phenotype (%) [4]: 0%
Population Mitochondria Different-Phenotype (%) [4]: 39% and 49%
Population Mitotic Cells (%) [4]: 56% and 41%
Population Normal (%) [4]: 95% and 90%
Population Pyknosed Nuclei (%) [4]: 12% and 11%
Population Tubulin-Different-Phenotype (%) [4]: 25% and 19%
Total Cell Count [4]: 505 and 303
Population Apoptotic (%) [5]: 19% and 30%
Population Fragmented Nuclei (%) [5]: 13%
Population Healthy Nuclei (%) [5]: 80% and 81%
Population Hoechst High Intensity Objects (%) [5]: 3% and 2%
Population Membrane Permeable-Phenotype (%) [5]: 0% and 2%
Population Mitochondria Different-Phenotype (%) [5]: 15% and 16%
Population Mitotic Cells (%) [5]: 80% and 70%
Population Normal (%) [5]: 96% and 97%
Population Pyknosed Nuclei (%) [5]: 5%
Population Tubulin-Different-Phenotype (%) [5]: 12% and 6%
Total Cell Count [5]: 984 and 606
Population Apoptotic (%) [6]: 44% and 35%
Population Fragmented Nuclei (%) [6]: 15% and 19%
Population Healthy Nuclei (%) [6]: 77% and 72%
Population Hoechst High Intensity Objects (%) [6]: 1% and 2%
Population Membrane Permeable-Phenotype (%) [6]: 0%
Population Mitochondria Different-Phenotype (%) [6]: 26% and 28%
Population Mitotic Cells (%) [6]: 55% and 64%
Population Normal (%) [6]: 98% and 97%
Population Pyknosed Nuclei (%) [6]: 7%
Population Tubulin-Different-Phenotype (%) [6]: 18% and 16%
Total Cell Count [6]: 735 and 462
